GalR3 antag: antagonists of human GalR3; AID 651719; HEK293 GalR3-CNG cAMP membrane potential fluorescence; galR3 body fused to GalR1 C-terminus; 360,000 tested, 0.44% active; O60755; inhibition, % at 3 µM;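 active means inhibition above the screen-wide average plus 3 SD, cut at about 13% in these data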;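 further: forskolin and galanin both at EC90 stimulate the cells; cAMP rise reported by CNG channel membrane potential dye signal; 0% = forskolin plus galanin with DMSO and 100% = forskolin alone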
OX1R antag-1: blocks the human orexin 1 receptor. O43613. CHO/OX1R cells, Fluo-8 calcium fluorescence, orexin A. inhibition, % at 5 µM. 330,000 tested, 0.43% active. AID 434989;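 active means inhibition above its plate's threshold, mean inhibition of all tested compounds on the plate plus 3 SD, cut at about 37% in these data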;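 further: 0% = orexin A challenge wells and 100% = SB-334867-A antagonist wells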
TAAR1 ag: agonists of human TAAR1 | Q96RJ0 | CHO RD-HGA16 TAAR1, Fluo-8 calcium fluorescence; vehicle wells 0%, saturating PEA agonist 100% | activation, % at 3 µM | 360,000 tested, 0.99% active | AID 624467;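 active means activation above the mean activation of all test compounds in the run plus 3 SD, cut at about 38% in these data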
Target sequence (Q96RJ0 whole entry, looked up): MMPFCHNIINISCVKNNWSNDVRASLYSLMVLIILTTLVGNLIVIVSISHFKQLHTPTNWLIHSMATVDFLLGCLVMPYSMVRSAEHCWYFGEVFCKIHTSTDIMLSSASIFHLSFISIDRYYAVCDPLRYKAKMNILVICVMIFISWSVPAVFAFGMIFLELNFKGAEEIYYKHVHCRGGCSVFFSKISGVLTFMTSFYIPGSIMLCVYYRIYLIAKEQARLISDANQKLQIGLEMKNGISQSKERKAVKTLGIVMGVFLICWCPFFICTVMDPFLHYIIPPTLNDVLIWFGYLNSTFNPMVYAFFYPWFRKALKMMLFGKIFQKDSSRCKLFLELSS
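Assay system – CHO-derived RD-HGA16 cells with stable Gα16 and human TAAR1 · Compound dosing – one-point dosing at 3 µM (nominal) · Incubation – 17-24 h seeding, 75 min 37 °C dye, 30 min RT · Measured by – kinetic Fluo-8 calcium fluorescence · Control set – DMSO vehicle as 0%, PEA at EC100 as 100% · Repeats – single well for each compound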
TAAR1 antagonist: human TAAR1 antagonism; Q96RJ0; CHO RD-HGA16 TAAR1, Fluo-8 calcium fluorescence, antagonist; inhibition, % at 3 µM; 360,000 tested, 1.5% active; AID 624466;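 active means inhibition above a per-plate cutoff, the mean inhibition of test compounds on that plate plus 3 SD, cut at about 49% in these data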;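 further: 0% = DMSO plus EC80 beta-PEA response and 100% = DMSO alone without agonist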
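Assay system: CHO-derived RD-HGA16 cells stably expressing human TAAR1 plus Gα16. Timing: 140 s kinetic read after compound, 140 s after agonist. Technique: kinetic Fluo-8 calcium fluorescence measurement. Measure: % inhibition of agonist calcium response.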
OX1R antag-2: OX1R (human) antagonism; O43613; OX1R-expressing cells, FRET antagonist read-out; inhibition, % at 6.6 µM; 330,000 tested, 1.8% active; AID 485270; in the data active means inhibition mostly above about 38%, no sharp cut-off; inactive means mostly below about 40%;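 further: 0% = agonist challenge alone and 100% = reference antagonist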
CHO parental Ca: signal in parental CHO cells, OX1R antagonist counter-screen; parental CHO-K1, ATP-induced calcium, Fluo-8 fluorescence; inhibition, % at 5.6 µM; 330,000 tested, 0.63% active; AID 463079;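 active means inhibition above that plate's mean sample inhibition plus 3 SD, cut at about 26% in these data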;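 further: 0% = ATP-challenged DMSO wells and 100% = DMSO wells without ATP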
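Material: parental CHO cells / Compound: single nominal dose of 5.6 µM per compound / Signal: Fluo-8 fluorescence / Replicates: singlicate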
OX1R Fluo8 conf: OX1R (human) antagonism, confirmed | AID 492963 | 1,100 tested, 38% active | shares compounds with OX1R antag-1 | CHO/OX1R cells, orexin A calcium Fluo-8 fluorescence | inhibition, % at 5 µM; in the data active means inhibition above about 29%;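 further: 0% = agonist challenge alone and 100% = reference antagonist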
CHO Ca counter: signal in parental CHO cells, OX1R antagonist counter-screen | shares compounds with OX1R antag-1 | parental CHO-K1, ATP-induced calcium, Fluo-8 fluorescence | inhibition, % at 5.6 µM | 1,100 tested, 9.3% active | AID 492965;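 active means inhibition above a per-plate limit, the mean inhibition of that plate's test compounds plus 3 SD, cut at about 25% in these data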;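 further: 0% = ATP challenge with DMSO and 100% = DMSO without ATP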
OX1R HTRF conf: confirmation of human orexin 1 receptor antagonists, HTRF format; shares compounds with OX1R antag-2; OX1R-expressing cells, HTRF antagonist assay; inhibition, % at 6.6 µM; 1,800 tested, 49% active; AID 492964; in the data active means inhibition above about 55%;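 further: CHO cells expressing OX1R stimulated with orexin A at about EC80; 0% = agonist challenge alone and 100% = reference antagonist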
CHO-K1 HTRF cnt: counter-screen for OX1R antagonists: effect in parental CHO-K1 cells; HTRF counterscreen; inhibition, % at 6.6 µM; 1,800 tested, 48% active; shares compounds with OX1R antag-2; in the data active means inhibition above about 17%;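 further: 0% = agonist challenge with vehicle and 100% = vehicle alone without agonist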
The depositor's hits bear a star; x = no result given. Shown are actives, neighbours in structure and some others; about 4.3% of the full set was active somewhere.

SMILES | GalR3 antag | OX1R antag-1 | TAAR1 ag | TAAR1 antagonist | OX1R antag-2 | CHO parental Ca | OX1R Fluo8 conf | CHO Ca counter | OX1R HTRF conf | CHO-K1 HTRF cnt
O=C1Nc2ccc(S(=O)(=O)NCCC3=CCCCC3)c3cccc1c23 | 1 | 34 | 18 | 24 | 61 | 19 | -2 | 1 | x | x
N#CC(=C1CCCC1)c1nc(-c2ccccc2O)cs1 | x | 67* | x | x | 93* | -7 | 54* | -5 | 94* | -4
COc1cccc(C(=O)c2ccccc2NC(C)=O)c1 | -5 | x | 1 | -10 | x | x | x | x | x | x
CCCS(=O)(=O)NC(=O)C1(C)CCCN(C(=O)c2ccccc2C(F)(F)F)C1 (stereo not drawn) | -7 | x | 2 | -25 | x | x | x | x | x | x
COc1ccccc1N(CC(=O)NCCC1=CCCCC1)S(=O)(=O)c1ccccc1 | -7 | 63* | 6 | -3 | 85* | -34 | 45* | -20 | 87* | 0
CCn1c(SCC(=O)Nc2ccc3c(c2)c2ccccc2n3CC)nnc1-c1cnccn1 | -1 | 91* | 5 | -8 | 89* | -17 | 68* | -15 | 92* | 9
O=C(CCn1c(=S)[nH]c2cc3c(cc2c1=O)OCO3)NCc1ccccc1Cl | -7 | -6 | 0 | 17 | 18 | -10 | x | x | x | x
Cc1ccc([C@@H]2CC=C(C(=O)O)[C@H](c3cccc(F)c3)N2S(=O)(=O)c2ccccc2C)cc1 | -6 | 50* | 0 | 29 | 71* | -14 | 26 | -3 | 86* | 4
COc1cc(Cl)c(C)cc1NC(=O)c1cccc(OC)c1OC | -9 | 22 | 0 | 0 | 70* | -22 | 7 | -3 | 82* | 13
CCCCN1CC(N2CCN(C(=O)c3ccco3)CC2)CS1(=O)=O (stereo not drawn) | -6 | x | -1 | 2 | x | x | x | x | x | x
COc1ccccc1-c1ccc(SCc2ccc([N+](=O)[O-])cc2)nn1 | -6 | -35 | -1 | -1 | 7 | -10 | x | x | x | x
Cc1ccn2cc(C(=O)Nc3ccc4c(c3)OCCO4)nc2c1 | -2 | 40 | 3 | -16 | 88* | -24 | 10 | -1 | 74* | 9
COc1ccc(CCNC(=O)C(NS(=O)(=O)c2cccc3nsnc23)C(C)C)cc1OC (stereo not drawn) | -1 | -12 | 3 | -1 | 38 | -7 | x | x | x | x
CCN(CC)P(=O)(Nc1cccc(C(F)(F)F)c1)c1ccc(N(C)C)cc1NC(=O)c1ccco1 (stereo not drawn) | -12 | 87* | 4 | -30 | 82* | -13 | 64* | -9 | 86* | -16
COc1ccccc1CNS(=O)(=O)c1ccc2c(c1)CC(C)N2C(=O)C1CC1 (stereo not drawn) | -6 | 17 | 6 | 9 | 33 | -3 | x | x | x | x
CCOC(=O)c1ccccc1NC(=O)c1ccccc1SC | -8 | 53* | 15 | -4 | 7 | 5 | -15 | -20 | x | x
CCc1ccc(NC(=O)c2ccc(F)c(S(=O)(=O)NCC3COc4ccccc4O3)c2)cc1 (stereo not drawn) | -3 | 36 | 6 | 46 | 56* | 14 | 24 | 30* | 32 | 12
CCC(C(=O)NCc1ccco1)n1nc(C)n2c(cc3occc32)c1=O (stereo not drawn) | 1 | -12 | 2 | -20 | 12 | -14 | x | x | x | x
C=CCN1C(=O)/C(=C/c2ccc(O)c(OC)c2)S/C1=N/c1nccs1 | -4 | 41 | 32 | 60* | 89* | 31 | 36* | 22 | 66* | 13
CCN(CC(=O)Nc1ccccc1SC)Cc1nc2ccccc2c(=O)[nH]1 | 5 | -12 | 8 | -42 | 23 | -21 | x | x | x | x
